Most compounds without a hit are left out; they make up all but 3% or so of the library.
sEH act = soluble epoxide hydrolase activators, primary screen, biochemical, human sEH; Bifunctional epoxide hydrolase 2 (Homo sapiens), P34913; purified human sEH enzymatic activity, activator screen; activation, % at 2 µM; 0.04% of 91,000 active; AID 717, 2007; in the data active means activation above about 37%
Target sequence (P34913 whole entry, looked up): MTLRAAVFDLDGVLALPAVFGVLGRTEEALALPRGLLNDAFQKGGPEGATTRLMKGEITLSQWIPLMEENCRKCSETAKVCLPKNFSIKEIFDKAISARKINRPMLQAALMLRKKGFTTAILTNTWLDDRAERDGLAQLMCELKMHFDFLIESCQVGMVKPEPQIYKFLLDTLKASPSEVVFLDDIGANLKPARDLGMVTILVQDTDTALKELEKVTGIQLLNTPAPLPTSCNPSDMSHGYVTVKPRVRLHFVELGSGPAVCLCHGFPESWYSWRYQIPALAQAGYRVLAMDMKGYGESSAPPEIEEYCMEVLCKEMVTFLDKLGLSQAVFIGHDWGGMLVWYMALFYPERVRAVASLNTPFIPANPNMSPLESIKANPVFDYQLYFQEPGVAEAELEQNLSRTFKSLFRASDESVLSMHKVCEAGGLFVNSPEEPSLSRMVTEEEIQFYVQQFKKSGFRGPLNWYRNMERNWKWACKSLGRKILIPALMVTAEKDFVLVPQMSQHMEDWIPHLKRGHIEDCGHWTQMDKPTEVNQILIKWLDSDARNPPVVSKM
Measles CPE = compounds protecting cells from measles virus cytopathic effect, primary screen, measles RdRp inhibitor project, single point, MLSMR library, absorbance. protection (pct of control), % at 4 µM. 1.5% of 140,000 active. Measles virus-infected cells, CPE protection; in the data active means protection mostly above about 24%, no sharp cut-off; inactive means mostly below about 26%
Yeast growth inh = growth inhibitors of yeast BB579 in restrictive medium, primary screen, yeast lifespan-shortening project, S. cerevisiae; OD615, 48 h; inhibition, % at 10 µM; 0.51% of 140,000 active; AID 804, 2007;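 active means inhibition above a set limit, 3 SD over the mean compound inhibition, cut at about 44% in these data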
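Test system: S. cerevisiae DeaD strain BB579 yeast; Medium: restrictive CSMM-D medium; Compound: one dose, 10 µM compound with 0.25% DMSO; Incubation: 4 h cell preincubation, 48 h compound exposure, 30 °C humidified; Signal: OD at 615 nm; Benchmarks: amphotericin B at 10 µg/mL as positive control.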
sEH inh = soluble epoxide hydrolase inhibitors, primary screen, biochemical, human sEH; Bifunctional epoxide hydrolase 2 (Homo sapiens), P34913; recombinant human sEH enzymatic activity assay; inhibition, % at 2 µM; 0.34% of 91,000 active; in the data active means inhibition above about 80%
Yeast lifespan up = compounds extending yeast replicative lifespan, primary screen, S. cerevisiae, OD615 | AID 775, 2007 | S. cerevisiae growth with nicotinamide; deaD strain in restrictive glucose medium | inhibition of the nicotinamide effect, % at 10 µM | 0.68% of 130,000 active;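 active means inhibition above a set limit, placed 3 SD over the median of all compounds, cut at about 26% in these data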;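 further: 0% = nicotinamide-treated wells and 100% = cells grown without nicotinamide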
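System: DeaD-strain S. cerevisiae / Buffer or medium: CSMM-D, restrictive glucose (dextrose) synthetic minimal medium / Probe or stimulus: nicotinamide, 1.5 mM, co-present with compound / Compound: one concentration, 10 µM, DMSO 0.25% / Incubation: 48 h compound exposure at 30 °C, humidified / Technique: optical density (absorbance) at 615 nm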
sdo1 growth = growth rescue of sdo1-depleted yeast, primary screen, S. cerevisiae, bone marrow failure model. z-score at 10 µM. 0.21% of 140,000 active. S. cerevisiae sdo1-depleted JHY4D growth rescue, OD600 30 h; hits give high values; pdr5 snq2 efflux-pump mutant strain;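 active means z-score above 3 at both the 24 hr and the 30 hr optical density reads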;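 further: z-score against mean and SD of all compound wells on the same plate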
* = called active by the depositor.

How did COc1ccc(OC)c(/C=N/NC(=O)c2cc(-c3ccc(C)o3)nc3ccccc23)c1 do in these assays?
Measles CPE: 2; Yeast growth inh: 15; Yeast lifespan up: -2; sdo1 growth: -0.59

Results for COc1ccc(CCNC(=O)c2ccc(CN3CCC(Cc4ccccc4)CC3)cc2)cc1 ?
Measles CPE: 12; Yeast growth inh: -41; Yeast lifespan up: 4; sdo1 growth: -1.5

What do the screens show for `N#C/C(=C\c1ccc([N+](=O)[O-])o1)c1nc2ccccc2[nH]1`?
Measles CPE: 0; Yeast growth inh: 67*; Yeast lifespan up: 21; sdo1 growth: -2.1

Results for Cc1nc2ccccc2n2c(-c3ccccc3)c3c(=O)n(C)c(=O)n(C)c3c12 ?
sEH act: 9; Measles CPE: 0; Yeast growth inh: -26; sEH inh: -6; Yeast lifespan up: -5; sdo1 growth: -1.4

What do the screens show for `CC(C)=CCC/C(C)=C/C=N/NC(=O)c1ccc([N+](=O)[O-])cc1`?
Yeast growth inh: -22; Yeast lifespan up: 0; sdo1 growth: -0.35

What do the screens show for `O=C(NCC1CCCC(CNC(=O)N2CCc3ccccc32)C1)N1CCc2ccccc21` (stereo not drawn)?
sEH act: -92; Measles CPE: 7; Yeast growth inh: -5; sEH inh: 92*; Yeast lifespan up: -1; sdo1 growth: -1.6

How did O=C(CCN1CCCCCC1)Nc1ccc(F)cc1 do in these assays?
sEH act: -7; Measles CPE: 3; Yeast growth inh: -58; sEH inh: 6; Yeast lifespan up: 64*; sdo1 growth: 0.4

What do the screens show for `Cc1ccc(CNC(=O)c2cnccn2)cc1`?
Measles CPE: 18; Yeast growth inh: -18; Yeast lifespan up: 1; sdo1 growth: 1.7

Results for Cn1c(CNS(=O)(=O)c2ccc(F)cc2)n[nH]c1=S ?
sEH act: 1; Measles CPE: 43*; Yeast growth inh: -34; sEH inh: -1; Yeast lifespan up: 0; sdo1 growth: 1.4

Results for COc1ccc(N2CCN(CCCn3c(=S)[nH]c4ncccc4c3=O)CC2)cc1 ?
sEH act: -1; Measles CPE: 25*; Yeast growth inh: 28; sEH inh: -1; Yeast lifespan up: -5; sdo1 growth: 1.3

What do the screens show for `CCC(C)NC(=O)NC1C(NC(=O)NC(C)CC)N(C)C(=O)N1C` (stereo not drawn)?
sEH act: -7; Measles CPE: 41; Yeast growth inh: -21; sEH inh: 6; Yeast lifespan up: 1; sdo1 growth: 1.1

How did O=C(COc1ccc(Br)cc1)NCc1ccccn1 do in these assays?
sEH act: 3; Measles CPE: 4; Yeast growth inh: -18; sEH inh: -8; Yeast lifespan up: -15; sdo1 growth: 0.23

How did O=C(NC1CCCCC1)NC1CC2CCC(C1)N2C(=O)NCc1ccccc1 (stereo not drawn) do in these assays?
sEH act: -21; Measles CPE: 12; Yeast growth inh: -21; sEH inh: 20; Yeast lifespan up: -6; sdo1 growth: 0.87

Results for COc1ccc2c(c1)-c1nc(/N=C/c3c(O)ccc4ccccc34)sc1CC2 ?
Measles CPE: 11; Yeast growth inh: -55; Yeast lifespan up: 30*; sdo1 growth: -0.02

What do the screens show for `COc1ccc(NC(=S)N2CCN(CCN=CC3=C(O)CC(c4ccccc4)CC3=O)CC2)cc1` (stereo not drawn)?
Measles CPE: 11; Yeast growth inh: -35; Yeast lifespan up: 50*; sdo1 growth: 0.84

Results for Cc1cc(N2CCOCC2)ccc1/C=C\[N+](=O)[O-] ?
Measles CPE: 6; Yeast growth inh: 9; Yeast lifespan up: 34*; sdo1 growth: -0.83

Results for OC(COCc1cccs1)CN1CCN(c2cccc(Cl)c2)CC1 (stereo not drawn) ?
Measles CPE: 54*; Yeast growth inh: -48; Yeast lifespan up: 5; sdo1 growth: -1.5

How did O=C(COc1ccc(F)cc1)NCC1CCCO1 (stereo not drawn) do in these assays?
sEH act: 9; Measles CPE: 43*; Yeast growth inh: -33; sEH inh: -6; Yeast lifespan up: -2; sdo1 growth: 1.2

How did CC(C)c1ccc(/C=C/C(=O)NC(=S)Nc2ccc(CN3CCOCC3)cc2)cc1 do in these assays?
Measles CPE: 2; Yeast growth inh: 22; Yeast lifespan up: -4; sdo1 growth: -1.8

Results for CC(=O)Oc1ccc2c(=O)c(N3C(=O)c4ccccc4C3=O)c(C)oc2c1 ?
Measles CPE: 15; Yeast growth inh: -39; Yeast lifespan up: 28*; sdo1 growth: 0.43

Results for COC(=O)c1cc(Br)c(=O)n(Cc2ccc(C(=O)O)cc2)c1 ?
sEH act: 10; Measles CPE: 32*; Yeast growth inh: 3; sEH inh: -8; Yeast lifespan up: -12; sdo1 growth: 1.2

How did O=C(CN1CCOc2ccccc21)NC1CCCCCCC1 do in these assays?
sEH act: -87; sEH inh: 86*

Results for CC(=O)NC(c1cccs1)c1cc([N+](=O)[O-])c2cccnc2c1O (stereo not drawn) ?
Measles CPE: 4; Yeast growth inh: 80*; Yeast lifespan up: -4; sdo1 growth: -0.8

Results for Cc1ccc(-n2nnnc2SCC(N)=O)c(C)c1 ?
sEH act: 15; Measles CPE: 6; Yeast growth inh: -42; sEH inh: -16; Yeast lifespan up: -13; sdo1 growth: 0.93

How did c1ccc(-c2nnc(-c3ccccn3)nc2NC2CCCCC2)cc1 do in these assays?
sEH act: -11; Measles CPE: 3; Yeast growth inh: 94*; sEH inh: 9; Yeast lifespan up: -18; sdo1 growth: -1.6

Results for O=C(O)c1ccc(N2Cc3ccccc3C2)cc1O ?
sEH act: 8; Measles CPE: 71*; Yeast growth inh: -24; sEH inh: -6; Yeast lifespan up: -15; sdo1 growth: -0.02

How did O=C(c1ccco1)n1nc(-c2ccc(Cl)cc2)nc1NCc1ccco1 do in these assays?
sEH act: 6; Measles CPE: 2; Yeast growth inh: -73; sEH inh: -8; Yeast lifespan up: 7; sdo1 growth: -0.74

Results for COc1ccc2c3c(cccc13)C(=O)N(O)C2=O ?
Measles CPE: 2; Yeast growth inh: -26; Yeast lifespan up: 58*; sdo1 growth: -0.56

Results for CSCCC(NC(=O)c1ccccc1)C(=O)N/N=C(\C)c1ccccc1 (stereo not drawn) ?
Measles CPE: 16; Yeast growth inh: -24; Yeast lifespan up: 6; sdo1 growth: -0.61
